# H69AR inhibit: growth inhibitors of human H69AR lung tumor cells | H69AR lung tumor viability, ATP luminescence, 72 h; hits give low values | viability, % at 10 µM | 85,000 compounds, 6% hits;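 active means viability at or below 40%; inactive means viability above 40%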;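 further: multidrug resistant small cell line overexpressing MRP-1 efflux transporter; 100% = mean luminescence of untreated control wells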
# bCat KO growth: beta-catenin-lacking colon tumor cell growth suppression | 140,000 compounds, 1.5% hits | HCT116 beta-catenin knockout viability, CellTiter-Glo, 60 h; hits give low values | viability, % at 10 µM;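 active means viability at or under a set limit, the compound median less 4 SD, cut at about 6% in these data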;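 further: 0% = Hyamine 1622 control at 20 µM and 100% = untreated cell control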
# Fibroblast inh: blocks proliferation of human lung fibroblasts; LL 47 human lung fibroblast viability, ATP luminescence; hits give low values; viability, % at 10 µM; 85,000 compounds, 1.1% hits; AID 719;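 active means viability at or below 50% in the single dose screen; inactive means viability above 50%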;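 further: compound exposure lasted 72 h before the ATP readout; 100% = median luminescence of untreated cell-only wells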
#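 Times – overnight cell rest, 72 h compound treatment at 37 °C · Test system – human lung fibroblast line LL 47, low passage · Amount – 1,150 cells in each well · Controls – cell-only wells, no compound · Doses – 0.1% DMSO in all compound wells · Measured by – CellTiter-Glo luminescence · Buffer or medium – IMEM plus 15% FBS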
# HUVEC inhibit: human endothelial cell proliferation inhibition. HUVEC proliferation, CellTiter-Glo luminescence, 72 h; hits give low values. viability, % at 10 µM (by protocol). 86,000 compounds, 1.1% hits;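 active means viability at or below 30%; inactive means viability above 30%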;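 further: 100% = median luminescence of DMSO-only cell control wells on each plate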
# HCT116 PTEN-null: suppresses growth of cells with PTEN deletion. HCT116 PTEN-null viability, CellTiter-Glo, 60 h; hits give low values. viability, % at 10 µM. 140,000 compounds, 1.2% hits. AID 827;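 active means viability at or below a set limit, 4 SD under the median of all tested compounds, cut at about 3.7% in these data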;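 further: PTEN knockout HCT116 line with beta catenin targeted HCT116 as companion control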
# Numbers without * were called inactive; / = not tested or not shown. This excerpt belongs to a sample that is enriched for hits.
SMILES,H69AR inhibit,bCat KO growth,Fibroblast inh,HUVEC inhibit,HCT116 PTEN-null
Cc1ccc2nc(/C(C#N)=C\c3ccc(Oc4ccc(C(F)(F)F)cc4[N+](=O)[O-])cc3)[nH]c2c1,/,39,/,/,28
COc1ccccc1NS(=O)(=O)/C=C/c1ccccc1,/,90,/,/,88
CCOC(=O)c1ccc(Cn2c(-c3ccccc3)nnc2-c2ccccc2)o1,33*,77,91,97,79
CCCCC(CCC(=O)NNC(=O)Cc1ccccc1)C(=O)O (stereo not drawn),/,94,/,/,93
CCOC(=O)c1c(NC(=O)CSc2nnnn2-c2ccc3c(c2)OCCO3)sc(C)c1C,36*,77,87,93,82
CC1=CC(=O)C(C(C)C)=C/C1=N/OC(=O)c1cccc([N+](=O)[O-])c1,33*,51,87,104,60
Cc1ccc(C(C)NC(=O)/C(C#N)=C\c2c(C)[nH]c3ccccc23)cc1 (stereo not drawn),/,93,/,/,97
CC(C)Oc1ccc(C2/C(=C(/O)c3ccc(F)cc3)C(=O)C(=O)N2CCCN(C)C)cc1 (stereo not drawn),100,/,105,96,/
CN(C)c1ccc(C(c2nnnn2CCOC(=O)Nc2ccc(Cl)cc2)N2CCOCC2)cc1 (stereo not drawn),89,80,99,98,76
CCn1c(SCC(=O)O)nnc1C1CCCCC1,112,91,102,88,84
O=C(Nc1ncc(Cc2cccc(Cl)c2)s1)c1cccs1,35*,33,84,31,42
O=C(/C=C/c1ccccc1)c1ccc(NC2=NCCCS2)cc1,/,9,/,/,10
CCOc1ccccc1NC(=O)COC(=O)CSc1ccc(Cl)cc1,/,103,/,/,94
COc1ccc(OC)c(NC(=O)c2cc(-c3cc(Cl)ccc3O)n[nH]2)c1,1.2*,50,50,45,20
COc1cccc(/C=N/n2c(N)nc3ccccc32)c1OC,74,99,89,75,90
COC1(OC)N=C(N)C2(C#N)C(c3ccc4c(c3)OCO4)C12C#N (stereo not drawn),33*,87,87,84,116
Cc1c(C(=O)NC2CC2)oc2ccc(S(=O)(=O)N3CCCCCC3)cc12,59,72,89,104,76
COc1cc2c(cc1OC)C(c1ccc(-c3cc(Cl)ccc3Cl)o1)=NCC2,56,7,84,77,3.3*
COc1ccc(CN(CC2CCCO2)C(=O)CN2C(=O)C(C)Oc3ccc(C)cc32)cc1OC (stereo not drawn),40*,75,103,72,74
CCOC(=O)c1c(C)oc2c1c(C(c1ccncc1)N1CCOCC1)c(O)c1ccccc12 (stereo not drawn),0.9*,9,53,60,17
COc1cccc(/C=N/n2c(SC)nnc2-c2ccccc2)c1O,23*,39,89,51,31
O=C(Nc1cccc(F)c1)c1c(F)c(F)c(F)c(F)c1F,67,48,88,89,54
CCN(CC)c1ccc(/C=N/Nc2nc3ccccc3[nH]2)c(O)c1,/,3.5*,/,/,7
N#Cc1ccc(C2=NC(C(F)(F)F)(C(F)(F)F)c3c(n(Cc4ccco4)c(=O)[nH]c3=O)N2)cc1,35*,71,75,58,57
Cc1ccc2nc(NCCO)nc(-c3ccccc3)c2c1,25*,47,76,69,41
SMILES,H69AR inhibit,bCat KO growth,Fibroblast inh,HUVEC inhibit,HCT116 PTEN-null
N=c1n(CCN2CCCCC2)c2ccccc2n1CC(O)c1cccc(Br)c1 (stereo not drawn),22*,12,46*,65,11
COc1cccc(-c2nn(-c3ccccc3)cc2C(=O)n2nnc3ccccc32)c1,19*,15,99,68,7
COc1ccc(NC(=O)CN(c2cc(C)cc(C)c2)S(=O)(=O)c2c(C)noc2C)cc1,90,83,91,85,79
O=C(Nc1cc(C(F)(F)F)cc(C(F)(F)F)c1)c1ccc(Cn2cc(C(F)(F)F)ccc2=O)cc1,/,78,/,/,78
CC(=O)Nc1ccc(N=Cc2ccc[nH]2)cc1,/,102,/,/,94
COC(=O)C1=C(C)NC(C)=C(C(=O)OC)C1c1cc2ccc(C)cc2[nH]c1=O,20*,83,79,69,79
NNC(=O)CSc1cccc2cccnc12,/,92,/,/,102
C=CCOC(=O)C1=C(C)NC(SCC(=O)Nc2ccccc2)=C(C#N)C1c1ccco1 (stereo not drawn),52,83,71,48,84
COc1cccc(C(=O)Nc2ccc3nc(N4CCN(c5ncccn5)CC4)cc(C)c3c2)c1OC,/,2.0*,/,/,1.7*
COc1ccc(Cl)c(N2CCN(CCCNC(=O)Nc3ccc(C)cc3)CC2)c1,90,21,93,10*,25
COn1c(C)c(C(C)=O)c2c3nonc3ccc21,33*,93,90,80,87
Cc1cc(C)nc(NC(=O)c2cc([N+](=O)[O-])cc([N+](=O)[O-])c2)n1,/,92,/,/,94
Cc1c(CCC(C)C)c(=O)n2c([nH]c3ccccc32)c1C#N,31*,81,90,74,76
CCCCNc1ncnc2c1cnn2-c1ccc(Cl)cc1,19*,19,59,60,23
O=C(NCCc1ccccc1)C(c1cccs1)N(C(=O)CCl)c1ccc(Cl)cc1 (stereo not drawn),/,1.1*,/,/,0.8*
O=C(/C=C/c1ccc(OCc2ccccc2)c(OCc2ccccc2)c1)c1cccnc1,/,1.5*,/,/,1.6*
COc1ccccc1OCCCCN1CCN(c2ccccc2OC)CC1,75,56,97,58,60
CC(=O)N1N=C(c2ccco2)CC1c1cccs1 (stereo not drawn),/,91,/,/,106
CN(C)S(=O)(=O)c1ccc(C(=O)Nc2nc(-c3cc4ccccc4o3)cs2)cc1,/,49,/,/,55
CCC(C)Sc1nc2c([nH]c3ccccc32)c(=O)n1C (stereo not drawn),55,79,84,92,75
COC(=O)[C@@]1(Cc2ccc(OC)cc2)[C@@H]2C(=CC(=O)[C@H]2CC(=O)C(=O)N(C)C)CN1C(=O)c1ccccc1,/,2.2*,/,/,2.5*
CCOC(=O)c1ccc(N=C2C(=S)N(c3ccc(C(=O)OCC)cc3)C(=N)N2/N=C/c2ccccc2)cc1,0.9*,92,92,74,94
O=C(c1cccs1)N(C(=O)c1cccs1)c1ccc(Br)cn1,27*,72,91,79,77
CCCNC1=C(N(C(C)=O)c2cccc(F)c2)C(=O)c2ccccc2C1=O,/,1.0*,/,/,0.8*
CCOC(=O)N1CC=C2C(C#N)=C(N)C(C#N)(C#N)[C@H](c3ccc(OCC)c(OCC)c3)[C@H]2C1,26*,94,79,60,97
O=C1c2[nH]nc(-c3ccccc3O)c2C(c2ccc(F)cc2)N1CC1CCCO1 (stereo not drawn),64,89,86,100,81
Cc1cccn2c(=O)c3cc(C(=O)N4CCc5ccccc5C4)n(C)c3nc12,85,/,91,89,/
CCN(CC)S(=O)(=O)c1cccc(-c2nnc(SC(C)C(=O)NCCC3=CCCCC3)o2)c1 (stereo not drawn),33*,26,94,79,39
CC(NC(=O)C1CCN(S(=O)(=O)c2cnc[nH]2)CC1)c1ccccc1 (stereo not drawn),/,87,/,/,106
